# Screening results: PubChem BioAssay, several laboratories
# Lmaj promast – Leishmania major promastigote growth inhibition, primary screen; Leishmania major promastigotes, resazurin fluorescence viability; inhibition, % at 10 µM; actives 9% (n = 200,000);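 note: promastigotes grown with compound for 44 hours at 28 °C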
# WT yeast gro inh – growth inhibition of WT strain, primary screen, mitochondrial fusion inhibitor project, WT and mutant strains, chemical genetic; actives 2.1% (n = 190,000); AID 1362, 2008; inhibition, % at 10 µM; mitochondrial fusion phenotypic screen; in the data active = inhibition above about 58%; tested in S. cerevisiae
# G6PDH counter – L. mesenteroides G6PDH inhibitors, counter-screen for G6PDH-coupled screening assays, biochemical, Leuconostoc mesenteroides enzyme | Purified L. mesenteroides G6PDH, diaphorase/resazurin coupled fluorescence, 45 min | inhibition, % at 5 µM | actives 0.12% (n = 200,000)
# Diaph inh CS – diaphorase inhibitors and chemical oxidizers, primary screen, counter-screen for diaphorase-coupled primary assays, biochemical, uHTS, resorufin fluorescence | diaphorase resazurin-to-resorufin fluorescence, NADH, 16 min; bacterial (C. kluyveri) enzyme, not human | inhibition, % at 20 µM | actives 0.69% (n = 190,000);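 active = primary screen inhibition at 20 µM above a set limit, cut at about 50% in these data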
#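 Test system: Clostridium kluyveri diaphorase enzyme / Quantity: diaphorase at 0.14 U/mL in enzyme working solution / Incubation: 16-min room-temperature incubation before reading / Benchmarks: NADH-free wells as positive control, DMSO-only neutral wells / Signal: resorufin fluorescence 544/590 nm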
# Diaph act CS – compounds boosting diaphorase resazurin reduction – biochemical, uHTS, resorufin fluorescence, counter-screen for diaphorase-coupled primary assays, primary screen | Diaphorase/resazurin coupled assay, 16 min; active compounds read high; 1 = vehicle wells, 0 = NADH-free wells | activation factor at 20 µM | actives 0.005% (n = 190,000) | AID 1229, 2008;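 active = diaphorase activity raised at least twofold by the compound at 20 µM; inactive = activation factor below 2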
#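 Test system: Clostridium kluyveri diaphorase, purified enzyme; input: enzyme 0.07 U/mL final; buffer or medium: 50 mM HEPES pH 7.4 with 4.542 mM MgCl2, 0.005% Tween 20; also added: 0.114 mM NADH and 0.1 mM resazurin, final amounts; schedule: 16 min enzyme reaction, ambient temperature; technique: fluorescence of resorufin, 544 nm excitation, 590 nm emission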
# A number is an active result; - = inactive; . = not tested or not shown. Rows were chosen to be rich in hits. Some 11% of all compounds tested hit in one or more screens of this group. Cut-off read from the data, not from the text of the source, unless noted: active = inhibition above about 50%; inactive = the rest.
SMILES,Lmaj promast,WT yeast gro inh,G6PDH counter,Diaph inh CS,Diaph act CS
CC(C)c1ccc(-c2c(C#N)c(N)nc(SCC(=O)N3CCCCC3)c2C#N)cc1,-,-,-,-,-
Cc1cccc(C)c1NC1=NCCCCC1,-,-,-,-,-
O=C(NCC(c1ccco1)N1CCCCC1)c1ccc(OCc2ccccc2)cc1 (centres undefined),-,71,-,-,-
O=C1C2CC=CCC2C(=O)N1c1ccc(NCCc2cccc(F)c2)c([N+](=O)[O-])c1 (centres undefined),60.6,-,-,-,-
COc1cc(NC(=O)Cc2c(C(=O)O)n(C)c3ccccc23)cc(OC)c1OC,-,-,-,-,-
CCCn1c(N2CCN(CC(=O)c3c[nH]c4ccccc34)CC2)nc2c1c(=O)[nH]c(=O)n2C,-,-,-,-,-
C#CCOCCOCCOCCNc1nc(N2CCN(C(=O)C(Cc3cc4ccccc4[nH]3)n3cc(C(N)Cc4ccc(O)cc4)nn3)CC2)nc(N2CCN(C(=O)C(Cc3cc4ccccc4[nH]3)n3cc(C(N)Cc4ccc(O)cc4)nn3)CC2)n1 (centres undefined),-,-,-,-,2
Cc1ccc(Nc2nc(N/N=C/c3c[nH]c4ccccc34)nc(N3CCOCC3)n2)cc1,54,-,-,-,-
c1ccc(Nc2nc(-c3cccs3)cs2)nc1,-,-,-,-,-
CC1CCCN(S(=O)(=O)c2ccc(S(=O)(=O)N3CCC4(CC3)OCCO4)cc2)C1 (centres undefined),-,-,-,-,-
CC1CN(C2CCN(S(=O)(=O)c3ccc4ccccc4c3)CC2)CC(C)O1 (centres undefined),93.8,-,-,-,-
COc1cccc(-c2nc(-c3ccc(NC(=O)c4cccs4)cc3)no2)c1,-,58.1,-,-,-
Cc1nnc(N/N=C/c2cc([N+](=O)[O-])c(N3CCC(C)CC3)cc2N2CCC(C)CC2)n1N,100,-,-,-,-
COC(=O)N/N=C/c1cn(CC(C)COc2ccccc2)c2ccccc12 (centres undefined),-,-,-,-,-
O=C(COc1ccccc1Cl)N1CCN(c2ccc(F)cc2)CC1,-,-,-,-,-
CCc1ccc(-n2c(C)cc(/C=N/NC(=O)OC)c2C)cc1,-,-,-,-,-
CCCCn1nnc(NC(=O)c2ccc(-c3cccc([N+](=O)[O-])c3)o2)n1,56,-,-,-,-
CN(C)CCNC(=O)c1ccc2c(c1)N(Cc1ccc(F)cc1)CCS2,99.8,-,-,-,-
CCO[C@@H]1OC(C(=O)Nc2ccccc2)=C[C@H](c2ccc(Br)cc2)[C@H]1CCCO,-,-,-,56,-
O=C(Nc1ncc(Cc2cccc(C(F)(F)F)c2)s1)c1ccc(-c2cccc([N+](=O)[O-])c2)o1,91,-,-,-,-
O=C(Nc1cccc(-c2nc3ncccc3o2)c1)c1ccccc1,100,-,-,-,-
CC(=O)Nc1ccc(OC(=O)C(CCS(C)(=O)=O)N2C(=O)c3ccccc3C2=O)cc1 (centres undefined),91,-,-,-,-
Cc1ccc(C)c(NC(=S)N/N=C2/CCCCc3ccccc32)c1,-,-,-,-,-
Cc1ccc(C(C)C)c(OCc2ccc(C(=O)N/N=C/c3ccc(O)c(O)c3)cc2)c1,100,-,-,-,-
COCCNC(=O)CC(NS(=O)(=O)c1ccc(C)cc1)c1ccco1 (centres undefined),-,73,-,-,-
SMILES,Lmaj promast,WT yeast gro inh,G6PDH counter,Diaph inh CS,Diaph act CS
Cc1cc(C)nc(SCC(CSc2nc(C)cc(C)n2)C(=O)O)n1,-,-,-,-,-
Cc1ccc2nc(NC(=O)CN(C)S(=O)(=O)c3ccc(Br)s3)sc2c1,99,-,-,-,-
CCCCNc1nnc(SCC(=O)c2c[nH]c3ccccc23)s1,67,-,-,-,-
COc1ccc(CCN2C(=O)CC(C(C)c3ccccc3)C2=O)cc1OC (centres undefined),-,-,-,-,-
CCO[C@@H]1OC(C(=O)N2CCN(C)CC2)=C[C@H](C(C)(C)C)[C@H]1CCCO,-,-,-,-,-
CSc1nnnn1-c1ccc(C)c(Cl)c1,-,-,-,-,-
CC(CCc1ccccc1)NC(=O)COC(=O)C12CC3CC(CC(Br)(C3)C1)C2 (centres undefined),-,-,-,-,-
CCC(=O)NC(=S)Nc1ccc(NC(=O)COc2ccc(Cl)cc2Cl)cc1,-,.,-,-,-
O=C(Nc1ccccc1)N1CC=C(c2ccc(F)cc2)CC1,85,-,-,-,-
O=C(c1ccccc1)c1ccc(OCC(O)CN2CCCCC2)cc1 (centres undefined),89,-,-,-,-
O=C(CSc1nnc(NC(=O)c2ccco2)s1)Nc1ccccc1,-,-,-,-,-
CCn1c(O)c(N=NC(=O)Cn2ccc(C(F)(F)F)n2)c2ccccc21,67,-,-,-,-
Cc1cc(C)cc(NS(=O)(=O)c2ccc(NC(=S)Nc3ccccc3)cc2)c1,82,-,-,-,-
CC(C)N1C(=O)/C(=C/c2nc3ccccc3c(=O)n2-c2ccccc2)c2ccccc21,100.1,-,-,-,-
COc1ccc(Cl)cc1NC(=O)c1ccoc1C,-,-,-,-,-
O=C(N/N=C/c1sc(N2CCOCC2)nc1-c1ccccc1)c1ccccc1Cl,-,-,-,-,-
Cc1ccc(-c2cc(-c3ccccc3)nc(Cl)n2)cc1,-,-,-,-,-
COc1ccc(S(=O)(=O)NC(Cc2cnc[nH]2)C(=O)O)cc1 (centres undefined),51,-,-,-,-
O=C(C(=O)N1CC=C(c2ccccc2)CC1)c1c[nH]c2ccccc12,-,-,-,-,-
COc1ccc(-c2nnc(SCc3nnc(-c4ccc(Cl)cc4)o3)n2-c2ccccc2)cc1,89,64,-,-,-
O=C(Cc1n[nH]c(=O)[nH]c1=O)N/N=C/c1ccccc1,-,-,-,-,-
CCc1nnc(N/N=C/c2ccc(N3CCC(C)CC3)c([N+](=O)[O-])c2)n1N,73,-,-,-,-
Cc1cc(C)c2sc(NNC(=O)c3ccc(S(=O)(=O)N4CCc5ccccc5C4)cc3)nc2c1,99,-,-,-,-
CCN(CC)c1ccc(/C=N\N2CCN(Cc3ccc(C)cc3)CC2)cc1,-,-,-,-,-
Cc1ccc(OC(=O)CCN2C(=O)c3ccccc3C2=O)cc1C,-,-,-,-,-
COc1cccc(C2CC(c3cccs3)=NN2S(C)(=O)=O)c1OC (centres undefined),-,-,-,-,-
COc1ccc(C(=O)N/N=C/c2sc3ccccc3c2O)cc1,77,-,-,-,-
CCOC(=O)C1(CC2CCCCO2)CCN(Cc2nccn2-c2ccc(OC)cc2)CC1 (centres undefined),-,-,-,-,-
COc1ccc(N/N=C(/C)c2cnnc(-c3ccccc3)n2)cc1,-,-,-,-,-
